Assay results taken from ChEMBL document CHEMBL1123828, “Carbostyril derivatives having potent beta-adrenergic agonist properties” (J Med Chem, 1987).

Key:
[1] = molecular target: Adrenergic receptor beta (Rattus norvegicus, UniProt P18090+P10608+P26255); assay: The compound was evaluated for the inhibition of [125I]cyanopindolol binding to beta adrenergic receptor in rat reticulocyte membrane.; format: cell membranes
[2] = species: Rattus norvegicus; assay: The compound was evaluated for its ability to stimulate adenylate cyclase activity; format: functional
Outline: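 Rat reticulocyte membranes (0.01–0.05 mg protein) incubated 10 min at 32 °C in 50 mM Tris-HCl pH 7.4 with 1.6 mM ATP, 5 mM MgCl2, 1 mM EGTA, 10 mM theophylline, 0.01% BSA, creatine phosphokinase/phosphocreatine, 0.5 mM GTP and varying ligand concentrations. Stopped by boiling with EDTA buffer; cAMP measured by competitive protein binding. Basal and GTP activity subtracted; EC50 from dose-effect analysis.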

[3] = species: Rattus norvegicus; assay: The compound was evaluated for the intrinsic activity compared to (-)-isoproterenol.; format: functional

SMILES | IC50 [1] [nM] | EC50 [2] [nM] | IA [3]
CC(C)(Cc1ccc(NC(=O)CBr)cc1)NCC(O)c1ccc(O)c2nc(O)ccc12 (centres undefined) | 5.3 | 8.5 | 1.2
CC(C)(Cc1ccccc1)NCC(O)c1ccc(O)c2nc(O)ccc12 (centres undefined) | 3.1 | 6.9 | 1
CC(C)(Cc1ccc(N)cc1)NCC(O)c1ccc(O)c2nc(O)ccc12 (centres undefined) | 22 | 14.2 | 1
CC(C)(Cc1ccc(I)cc1)NCC(O)c1ccc(O)c2nc(O)ccc12 (centres undefined) | 7.6 | 5.6 | 1.3
CC(C)NCC(O)c1ccc(O)c(O)c1 (single isomer, unassigned; (-)) [ISOPROTERENOL] |  | 226 | 1
